High-throughput results: PubChem, The Scripps Research Institute Molecular Screening Center
Sampled rows, rich in hits. Any-hit rate of the full collection: about 4.6%.
TAAR1 antag: human TAAR1 antagonists, primary screen, Fluo-8 calcium fluorescence, CHO RD-HGA16 cells. antagonist. inhibition, % at 3 µM. 360,000 tested, 1.5% active. AID 624466, 2012;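 active = inhibition above a per-plate cutoff, the mean inhibition of test compounds on that plate plus 3 SD, cut at about 49% in these data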
Target sequence (Q96RJ0 whole entry, looked up): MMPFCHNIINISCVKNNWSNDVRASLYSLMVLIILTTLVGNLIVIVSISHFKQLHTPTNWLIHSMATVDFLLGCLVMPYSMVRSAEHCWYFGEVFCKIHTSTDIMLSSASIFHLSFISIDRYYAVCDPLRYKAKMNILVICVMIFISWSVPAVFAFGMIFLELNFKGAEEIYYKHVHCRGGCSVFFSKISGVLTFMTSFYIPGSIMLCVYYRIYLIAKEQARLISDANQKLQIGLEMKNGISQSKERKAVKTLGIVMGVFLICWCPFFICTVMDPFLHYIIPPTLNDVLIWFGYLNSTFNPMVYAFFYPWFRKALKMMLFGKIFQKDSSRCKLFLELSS
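Assay system: CHO-derived RD-HGA16 cells stably expressing human TAAR1 plus Gα16. Timing: 140 s kinetic read after compound, 140 s after agonist. Technique: kinetic Fluo-8 calcium fluorescence measurement. Measure: % inhibition of agonist calcium response.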
OX1R antag-1: OX1R (HCRTR1) antagonists, primary screen, fluorescence, CHO/OX1R cells, Fluo-8 calcium, orexin A; inhibition, % at 5 µM; 330,000 tested, 0.43% active; Orexin/Hypocretin receptor type 1 (Homo sapiens), O43613; AID 434989, 2010; Fluo-8 calcium fluorescence;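 active = inhibition above its plate's threshold, mean inhibition of all tested compounds on the plate plus 3 SD, cut at about 37% in these data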
Target sequence (O43613 whole entry, looked up): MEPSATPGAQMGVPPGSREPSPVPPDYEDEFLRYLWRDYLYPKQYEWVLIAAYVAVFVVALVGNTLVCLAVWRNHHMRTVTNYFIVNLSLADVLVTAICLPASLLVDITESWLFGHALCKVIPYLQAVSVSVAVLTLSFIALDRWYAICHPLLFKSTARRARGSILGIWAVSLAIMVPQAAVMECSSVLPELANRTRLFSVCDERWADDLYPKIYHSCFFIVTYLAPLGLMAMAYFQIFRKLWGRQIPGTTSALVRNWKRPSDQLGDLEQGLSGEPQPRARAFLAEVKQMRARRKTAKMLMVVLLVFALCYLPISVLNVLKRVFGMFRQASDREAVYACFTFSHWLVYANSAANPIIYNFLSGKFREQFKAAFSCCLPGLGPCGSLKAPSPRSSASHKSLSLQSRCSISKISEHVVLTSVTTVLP
CHO parental Ca: ATP-evoked calcium signal inhibitors, parental CHO, primary screen, counter-screen for OX1R antagonist project, cell-based, fluorescence, Fluo-8 calcium dye; parental CHO-K1, ATP-induced calcium, Fluo-8 fluorescence; inhibition, % at 5.6 µM; 330,000 tested, 0.63% active; AID 463079, 2010;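 active = inhibition above that plate's mean sample inhibition plus 3 SD, cut at about 26% in these data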
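Material: parental CHO cells / Compound: single nominal dose of 5.6 µM per compound / Signal: Fluo-8 fluorescence / Replicates: singlicate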
TAAR1 agonist: human TAAR1 agonists, primary screen, Fluo-8 calcium fluorescence, CHO RD-HGA16 cells. vehicle wells 0%, saturating PEA agonist 100%. activation, % at 3 µM. 360,000 tested, 0.99% active;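 active = activation above the mean activation of all test compounds in the run plus 3 SD, cut at about 38% in these data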
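System: CHO-derived RD-HGA16 cells with stable Gα16 and human TAAR1 / Times: 17-24 h plating, Fluo-8 75 min 37 °C, 30 min RT / Technique: calcium-sensitive Fluo-8 signal, excitation 470-495, emission 515-575 nm / Measure: % activation relative to PEA EC100 response / Benchmarks: DMSO and PEA EC100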
GPR7 antagonist: GPR7 receptor antagonists, primary screen, cell-based, fluorescence, single concentration | Neuropeptides B/W receptor type 1 (Homo sapiens), P48145 | GPR7-expressing cells, fluorescence antagonist assay | inhibition, % at 4.4 µM | 290,000 tested, 1.1% active; in the data active = inhibition above about 16%, passing the limit was not always enough;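 note: cells stimulated with the agonist NPW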
OX1R antag-2: antagonists of human orexin 1 receptor (OX1R). OX1R-expressing cells, FRET antagonist read-out. inhibition, % at 6.6 µM. 330,000 tested, 1.8% active; in the data active = inhibition mostly above about 38%, no sharp cut-off; inactive = mostly below about 40%
OX1R Fluo8 conf: OX1R (HCRTR1) antagonists, confirmation, fluorescence, CHO/OX1R cells, Fluo-8 calcium, orexin A; shares compounds with OX1R antag-1; orexin A calcium Fluo-8 fluorescence; AID 492963, 2010; 1,100 tested, 38% active; inhibition, % at 5 µM; in the data active = inhibition above about 29%
CHO Ca triplic: ATP-evoked calcium inhibition in parental CHO, counter-screen for OX1R antagonist project, cell-based, fluorescence, CHO-K1, triplicate; shares compounds with OX1R antag-1; ATP-induced calcium, Fluo-8 fluorescence; inhibition, % at 5.6 µM; 1,100 tested, 9.3% active; AID 492965, 2010;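 active = inhibition above a per-plate limit, the mean inhibition of that plate's test compounds plus 3 SD, cut at about 25% in these data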
OX1R HTRF conf: OX1R (HCRTR1) antagonists, confirmation, cell-based, HTRF; shares compounds with OX1R antag-2; AID 492964, 2010; inhibition, % at 6.6 µM; 1,800 tested, 49% active; OX1R-expressing cells, HTRF antagonist assay; in the data active = inhibition above about 55%;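 note: CHO cells expressing OX1R stimulated with orexin A at about EC80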
CHO-K1 HTRF: signal inhibition in parental CHO-K1 cells, counter-screen for OX1R antagonist project, cell-based, HTRF. shares compounds with OX1R antag-2. HTRF counterscreen. inhibition, % at 6.6 µM. 1,800 tested, 48% active; in the data active = inhibition above about 17%
TAAR1 ag conf: human TAAR1 agonists, retest of hits, confirmation, Fluo-8 calcium fluorescence, CHO RD-HGA16 cells | activation, % at 3 µM | AID 651783, 2012 | scaled: DMSO 0%, maximal phenethylamine 100% | 2,400 tested, 82% active | shares compounds with TAAR1 agonist;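 active = activation above a cutoff set at the run's mean compound activation plus 3 SD, cut at about 39% in these data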
Ga16 nonsel ag: nonselective calcium mobilization agonists, CHO-Ga16 cells, counter-screen for hTAAR1 agonist project, cell-based, fluorescence, CHO-Ga16 parental line. AID 651787, 2012. shares compounds with TAAR1 agonist. 2,400 tested, 50% active. Fluo-8 calcium fluorescence; normalized to maximal ATP response, DMSO zero. activation, % at 3 µM;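 active = activation above the run cutoff, the mean activation over all tested wells plus 3 SD, cut at about 12% in these data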
TAAR1 desens: TAAR1 desensitization by agonist hits, confirmation, counter-screen for TAAR1 agonist project, cell-based, fluorescence, tachyphylaxis; shares compounds with TAAR1 agonist; CHO RD-HGA16 hTAAR1, Fluo-8 calcium, beta-PEA response inhibition; inhibition, % at 3 µM; 2,400 tested, 46% active;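 active = inhibition above the run cutoff, the mean inhibition of all test compounds plus 3 SD, cut at about 49% in these data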;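 note: beta-PEA stimulus applied at its EC80; loss of beta-PEA calcium signal after compound pretreatment read as receptor desensitization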
Ga16 antag count: inhibition of ATP-evoked calcium response in CHO-Ga16 cells, counter-screen for TAAR1 agonist project, cell-based, fluorescence; shares compounds with TAAR1 agonist; CHO-Ga16 ATP-induced calcium, Fluo-8 fluorescence; inhibition, % at 3 µM; 2,400 tested, 39% active; AID 651952, 2012;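 active = inhibition above the plate's mean compound inhibition plus 3 SD, computed per plate, cut at about 22% in these data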
Large screens that a line does not name were inactive (follow-up assays come after a bar, where shown).

CCC1(C(=O)NC(=Nc2ccccc2)Nc2ccccc2)CCOC1=O (configuration not stated)	none (no result: OX1R antag-1, CHO parental Ca, GPR7 antagonist, OX1R antag-2)
O=C(CCCN1C(=O)/C(=C\c2ccco2)SC1=S)Nc1ccc2ccccc2c1	OX1R antag-1 45, OX1R antag-2 85 | OX1R Fluo8 conf 42 | CHO Ca triplic inactive | OX1R HTRF conf 89 | CHO-K1 HTRF inactive
COc1ccc(CCNC(=O)COc2ccc(-c3ccc(C)cc3)cc2)cc1OC	OX1R antag-1 70, OX1R antag-2 66 | OX1R Fluo8 conf inactive | CHO Ca triplic inactive | OX1R HTRF conf 76 | CHO-K1 HTRF inactive
COc1ccc(NC(=O)Cn2c(=O)oc3cc(S(=O)(=O)N4CCCC4)ccc32)cc1	none
CC(=O)N(C(C)=O)N1C(=O)c2cccc3c(N4CCOCC4)ccc(c23)C1=O	OX1R antag-2 119 | OX1R HTRF conf inactive | CHO-K1 HTRF 40
Cc1ccc(S(=O)(=O)N2CCC[C@H]2C(=O)OCc2nc3ccccc3s2)cc1	none (no result: OX1R antag-1, CHO parental Ca, GPR7 antagonist, OX1R antag-2)
COc1ccc(NC(=O)CSc2nnc3ccc(-c4ccncc4)nn23)cc1	none (no result: GPR7 antagonist)
Cc1ccc(C)c(Cn2nnc(C(=O)Nc3ccc4c(c3)OCCO4)c2N)c1	TAAR1 antag 66.9, TAAR1 agonist 102.0 (no result: GPR7 antagonist) | OX1R Fluo8 conf 36.0 | CHO Ca triplic inactive | TAAR1 ag conf 105.2 | Ga16 nonsel ag 54.5 | TAAR1 desens 63.4 | Ga16 antag count 29.6
CCc1ccc2[nH]c(=O)c(CN(Cc3ccccc3OC)Cc3nnnn3Cc3ccco3)cc2c1	none
CN(C)CCCN(C(=O)CCOc1ccccc1)c1nc2ccc(F)cc2s1	none (no result: OX1R antag-1, CHO parental Ca, OX1R antag-2)
O=C(/C=C/c1ccc([N+](=O)[O-])cc1)Nc1cccnc1	OX1R antag-2 95 | OX1R HTRF conf inactive | CHO-K1 HTRF 27
O=C(Nc1ccc(N2CCN(c3ccc(C(F)(F)F)cn3)CC2)nc1)c1cccs1	none
COc1cc(NC2=Nc3cccc4cccc2c34)cc(OC)c1OC	none
CCn1c2ccccc2c2nc3ccccc3nc21	OX1R antag-2 93 (no result: TAAR1 antag, TAAR1 agonist) | OX1R Fluo8 conf 43 | CHO Ca triplic inactive | OX1R HTRF conf 93 | CHO-K1 HTRF inactive
O=C(Nc1ccccc1)[C@@H]1CC=C[C@@H]2CCN(Cc3ccc(Cl)c(Cl)c3)C(=O)[C@@H]21	OX1R antag-1 66.1, TAAR1 agonist 57.3, OX1R antag-2 84.6 (no result: GPR7 antagonist) | OX1R Fluo8 conf 55.5 | CHO Ca triplic inactive | OX1R HTRF conf 92.1 | CHO-K1 HTRF inactive | TAAR1 ag conf 51.1 | Ga16 nonsel ag 12.1 | TAAR1 desens inactive | Ga16 antag count inactive
COc1ccc(OCC(=O)NNc2c3ccccc3nc3ccccc23)cc1	TAAR1 antag 59, OX1R antag-1 41, OX1R antag-2 102 | OX1R Fluo8 conf inactive | CHO Ca triplic inactive | OX1R HTRF conf inactive | CHO-K1 HTRF inactive
Cc1ccc(S(=O)(=O)N(C)CC(=O)N(CC(C)C)C2CCS(=O)(=O)C2)cc1 (configuration not stated)	none (no result: GPR7 antagonist)
COc1cccc(/C=N/NC(=O)c2nnn(-c3nonc3N)c2CN(C)c2ccccc2)c1	OX1R antag-1 52, OX1R antag-2 70 | OX1R Fluo8 conf 41 | CHO Ca triplic inactive | OX1R HTRF conf 93 | CHO-K1 HTRF inactive
Cc1cccc(OCC(=O)N/N=C\c2cn(C)c3ccccc23)c1	OX1R antag-2 45 | OX1R Fluo8 conf inactive | CHO Ca triplic inactive | OX1R HTRF conf inactive | CHO-K1 HTRF inactive
Cc1ccc(Nc2nc(N)nc(CSC(=S)N3CCOCC3)n2)cc1	none
COc1ccc(Cn2nnnc2CN(Cc2cc3cccc(C)c3[nH]c2=O)C2CCCC2)cc1	none
COc1ccc(C(=O)NC(=S)NNC(=O)c2cccc(C)c2)cc1	TAAR1 antag 104.0, TAAR1 agonist 169.8 (no result: GPR7 antagonist) | OX1R Fluo8 conf 31.4 | CHO Ca triplic inactive | TAAR1 ag conf 148.0 | Ga16 nonsel ag 122.0 | TAAR1 desens 106.4 | Ga16 antag count 74.3
Cc1ccc2nc(-c3ccco3)c(Cc3cccc(F)c3)n2c1	none (no result: OX1R antag-1, CHO parental Ca, GPR7 antagonist, OX1R antag-2)
COc1ccc(C(=O)/C=C/c2cn(CN3CCN(C)CC3)c3ccccc23)cc1	OX1R antag-2 71 (no result: TAAR1 antag, TAAR1 agonist) | OX1R Fluo8 conf inactive | CHO Ca triplic inactive | OX1R HTRF conf inactive | CHO-K1 HTRF inactive
COc1ccc(-c2c(C#Cc3ccsc3)c3ccccc3n2C)cc1	none
CCC(C)(C)NC(=O)CN(C(=O)c1csnn1)c1ccccc1-c1ccccc1	OX1R antag-1 72, OX1R antag-2 87 | OX1R Fluo8 conf 32 | CHO Ca triplic inactive | OX1R HTRF conf 84 | CHO-K1 HTRF inactive
CC(=O)Nc1ccc(NC(=O)C(C)OC(=O)COc2ccc(Nc3ccccc3)cc2)cc1 (configuration not stated)	OX1R antag-1 41, OX1R antag-2 31 (no result: GPR7 antagonist) | OX1R Fluo8 conf 33 | CHO Ca triplic inactive | OX1R HTRF conf inactive | CHO-K1 HTRF inactive
COc1ccc(C(=O)NNC(=S)NC(=O)c2cccs2)cc1	TAAR1 agonist 102.7 | OX1R Fluo8 conf inactive | CHO Ca triplic inactive | TAAR1 ag conf 66.7 | Ga16 nonsel ag 40.0 | TAAR1 desens inactive | Ga16 antag count 25.7
